From ChEMBL document CHEMBL4011639, “Discovery of Novel Nucleotide Prodrugs with Improved Potency Against HCV Variants Carrying NS5B S282T Mutation” (J Med Chem, 2017)

Assays:
[1] = Inhibition of wild type NS5B in HCV genotype 1b replicon expressed in human HuH7 cells after 72 hrs by bright Glo-luciferase reporter gene assay; format: cell-based, Hepatitis C virus subtype 1b; conditions: Hepatitis C virus, Huh-7, 72 h
In short: (§1)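 Huh7 cells carrying HCV genotype 1b replicon, 8000 per well, in duplicate 3-fold dilution series with 0.5% DMSO final; 72 h at 37 °C, 5% CO2. Viability read by Cell Titer-Fluor fluorescence after 5 min; replicon inhibition read by Bright-Glo luciferase luminescence in the same wells. EC50 and CC50 come from curve fitting.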

Huh-7 = test: Cytotoxicity against human HuH7 cells assessed as reduction in cell viability up to 100 uM after 72 hrs by Cell Titer-Fluor Cell assay; format: cell-based; conditions: huh-7, 72 h; in short: as §1
[2] = test system: Hepatitis C virus subtype 1b; test: Ratio of EC50 for HCV genotype 1b replicon NS5B S282T mutant to EC50 for wild type HCV genotype 1b replicon NS5B
In short: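 Huh7 cells carrying wild-type or S282T mutant HCV genotype 1b replicon, 8000 cells per well, exposed to 3-fold compound dilution series (0.5% DMSO final, duplicates) for 72 h at 37 °C, 5% CO2. Replicon activity read by Bright-Glo luciferase luminescence. EC50 averaged from duplicate determinations; ratio taken as S282T EC50 over wild-type EC50.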

[3] = Half life in human plasma […] by LC/MS/MS analysis; format: ADME, cell-free
In short: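 Pooled human plasma adjusted to pH 7.4 and prewarmed, then spiked to 2 μM final from a 200 μM DMSO working solution, in duplicate. Sampled at 0, 10, 30, 60 and 120 min and quenched with acetonitrile containing tolbutamide and buspirone. LC/MS/MS (MRM) peak area ratios; ke from linear regression of the initial linear phase, t1/2 = ln2/ke.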

[4] = Half life in human liver S9 fraction at 10 uM by LC/MS/MS analysis; format: ADME
In short: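 Compound at 10 μM working solution (1% DMSO, 5% MeOH in 100 mM Tris) incubated at 37 °C with human liver S9 at 1 mg protein/mL final. Reactions stopped with cold acetonitrile containing tolbutamide internal standard at 0, 5, 10, 20, 30 and 60 min. Parent measured by LC/MS/MS (MRM) as analyte/IS peak area ratio, given as percent remaining versus 0 min; half-life fitted.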

EC50 [1] [nM]	Structure (SMILES)	Activity (Huh-7)	Ratio EC50 [2]	half-life [3] [h]	half-life at 10 µM [4] [h]
> 10000	CC(C)OC(=O)[C@H](C)N[P@](=O)(OC[C@H]1O[C@@H](n2ccc(NC(=O)OC3CCCCC3)nc2=O)[C@](C)(F)[C@@H]1O)Oc1ccccc1	Non-Toxic			
> 10000	CCC(CC)OC(=O)Nc1ccn([C@@H]2O[C@H](CO[P@@](=O)(N[C@@H](C)C(=O)OC(C)C)Oc3ccccc3)[C@@H](O)[C@@]2(C)F)c(=O)n1	Non-Toxic			
2610	CCCCOC(=O)Nc1ccn([C@@H]2O[C@H](CO[P@@](=O)(N[C@@H](C)C(=O)OC(C)C)Oc3ccccc3)[C@@H](O)[C@@]2(C)F)c(=O)n1	Non-Toxic			
1110	CC(C)C(=O)OC[C@H]1O[C@@H](n2ccc(N)nc2=O)[C@](C)(F)[C@@H]1OC(=O)C(C)C [MERICITABINE]	Non-Toxic			
4200	CC(C)OC(=O)[C@H](C)N[P@](=O)(OC[C@H]1O[C@@H](n2ccc(NC(=O)C3CCCCC3)nc2=O)[C@](C)(F)[C@@H]1O)Oc1ccccc1	Non-Toxic			
> 10000	CCCCCOC(=O)Nc1ccn([C@@H]2O[C@H](CO[P@@](=O)(N[C@@H](C)C(=O)OC(C)C)Oc3ccccc3)[C@@H](O)[C@@]2(C)F)c(=O)n1	Non-Toxic			
1320	CC(C)OC(=O)[C@H](C)N[P@](=O)(OC[C@H]1O[C@@H](n2ccc(NC(=O)Cc3ccccc3)nc2=O)[C@](C)(F)[C@@H]1O)Oc1ccccc1	Non-Toxic			
1920	CC(C)OC(=O)[C@H](C)N[P@](=O)(OC[C@H]1O[C@@H](n2ccc(NC(=O)c3ccc(Cl)cc3)nc2=O)[C@](C)(F)[C@@H]1O)Oc1ccccc1	Non-Toxic			
> 10000	CC(C)COC(=O)Nc1ccn([C@@H]2O[C@H](CO[P@@](=O)(N[C@@H](C)C(=O)OC(C)C)Oc3ccccc3)[C@@H](O)[C@@]2(C)F)c(=O)n1	Non-Toxic			
190	CC(C)OC(=O)[C@H](C)N[P@](=O)(OC[C@H]1O[C@@H](n2ccc(NC(=O)C3CCC3)nc2=O)[C@](C)(F)[C@@H]1O)Oc1ccccc1	Non-Toxic			
1470	CC(C)OC(=O)[C@H](C)N[P@](=O)(OC[C@H]1O[C@@H](n2ccc(NC(=O)CCc3ccccc3)nc2=O)[C@](C)(F)[C@@H]1O)Oc1ccccc1	Non-Toxic			
190	CCCCC(=O)Nc1ccn([C@@H]2O[C@H](CO[P@@](=O)(N[C@@H](C)C(=O)OC(C)C)Oc3ccccc3)[C@@H](O)[C@@]2(C)F)c(=O)n1	Non-Toxic			
250	CCCCCC(=O)Nc1ccn([C@@H]2O[C@H](CO[P@@](=O)(N[C@@H](C)C(=O)OC(C)C)Oc3ccccc3)[C@@H](O)[C@@]2(C)F)c(=O)n1	Non-Toxic			
2200	CC(C)OC(=O)[C@H](C)N[P@](=O)(OC[C@H]1O[C@@H](n2ccc(NC(=O)C(C)C)nc2=O)[C@](C)(F)[C@@H]1O)Oc1ccccc1	Non-Toxic			
> 10000	CCCCCCOC(=O)Nc1ccn([C@@H]2O[C@H](CO[P@@](=O)(N[C@@H](C)C(=O)OC(C)C)Oc3ccccc3)[C@@H](O)[C@@]2(C)F)c(=O)n1	Non-Toxic			
6010	CCCOC(=O)Nc1ccn([C@@H]2O[C@H](CO[P@@](=O)(N[C@@H](C)C(=O)OC(C)C)Oc3ccccc3)[C@@H](O)[C@@]2(C)F)c(=O)n1	Non-Toxic			
2250	CC(C)OC(=O)[C@H](C)N[P@](=O)(OC[C@H]1O[C@@H](n2ccc(NC(=O)C3CC3)nc2=O)[C@](C)(F)[C@@H]1O)Oc1ccccc1	Non-Toxic			
1480	CCC(=O)Nc1ccn([C@@H]2O[C@H](CO[P@@](=O)(N[C@@H](C)C(=O)OC(C)C)Oc3ccccc3)[C@@H](O)[C@@]2(C)F)c(=O)n1	Non-Toxic			
1640	CCCC(CCC)C(=O)Nc1ccn([C@@H]2O[C@H](CO[P@@](=O)(N[C@@H](C)C(=O)OC(C)C)Oc3ccccc3)[C@@H](O)[C@@]2(C)F)c(=O)n1	Non-Toxic			
> 10000	CC(C)OC(=O)[C@H](C)N[P@](=O)(OC[C@H]1O[C@@H](n2ccc(NC(=O)OCc3ccccc3)nc2=O)[C@](C)(F)[C@@H]1O)Oc1ccccc1	Non-Toxic			
1990	CC(C)OC(=O)[C@H](C)N[P@](=O)(OC[C@H]1O[C@@H](n2ccc(NC(=O)c3ccccc3)nc2=O)[C@](C)(F)[C@@H]1O)Oc1ccccc1	Non-Toxic			
8360	CCOC(=O)Nc1ccn([C@@H]2O[C@H](CO[P@@](=O)(N[C@@H](C)C(=O)OC(C)C)Oc3ccccc3)[C@@H](O)[C@@]2(C)F)c(=O)n1	Non-Toxic			
> 10000	COc1ccc(C(=O)Nc2ccn([C@@H]3O[C@H](CO[P@@](=O)(N[C@@H](C)C(=O)OC(C)C)Oc4ccccc4)[C@@H](O)[C@@]3(C)F)c(=O)n2)cc1	Non-Toxic			
4080	CC(C)OC(=O)[C@H](C)N[P@](=O)(OC[C@H]1O[C@@H](n2ccc(NC(=O)/C=C/c3ccccc3)nc2=O)[C@](C)(F)[C@@H]1O)Oc1ccccc1	Non-Toxic			
3870	CC(C)OC(=O)Nc1ccn([C@@H]2O[C@H](CO[P@@](=O)(N[C@@H](C)C(=O)OC(C)C)Oc3ccccc3)[C@@H](O)[C@@]2(C)F)c(=O)n1	Non-Toxic			
670	CC(C)CCC(=O)Nc1ccn([C@@H]2O[C@H](CO[P@@](=O)(N[C@@H](C)C(=O)OC(C)C)Oc3ccccc3)[C@@H](O)[C@@]2(C)F)c(=O)n1	Non-Toxic			
1040	CC(=O)Nc1ccn([C@@H]2O[C@H](CO[P@@](=O)(N[C@@H](C)C(=O)OC(C)C)Oc3ccccc3)[C@@H](O)[C@@]2(C)F)c(=O)n1	Non-Toxic			
4020	CC(C)OC(=O)[C@H](C)N[P@](=O)(OC[C@H]1O[C@@H](n2ccc(NC(=O)C(C)(C)Oc3ccc(Cl)cc3)nc2=O)[C@](C)(F)[C@@H]1O)Oc1ccccc1	Non-Toxic			
> 10000	CCC(CC)C(=O)Nc1ccn([C@@H]2O[C@H](CO[P@@](=O)(N[C@@H](C)C(=O)OC(C)C)Oc3ccccc3)[C@@H](O)[C@@]2(C)F)c(=O)n1	Non-Toxic			

Structure (SMILES)	EC50 [1] [nM]	Activity (Huh-7)	Ratio EC50 [2]	half-life [3] [h]	half-life at 10 µM [4] [h]
CC(C)OC(=O)[C@H](C)N[P@](=O)(OC[C@H]1O[C@@H](n2ccc(N)nc2=O)[C@](C)(F)[C@@H]1O)Oc1ccccc1	660	Non-Toxic	4.1	> 3.85	1.78
CC(C)OC(=O)[C@H](C)N[P@](=O)(OC[C@H]1O[C@@H](n2ccc(=O)[nH]c2=O)[C@](C)(F)[C@@H]1O)Oc1ccccc1 [SOFOSBUVIR]	150	Non-Toxic	8.1	> 3.85	0.802
